IMP-1 inhibitor = inhibitors of Pseudomonas aeruginosa IMP-1 metallo-beta-lactamase | purified IMP-1, nitrocefin hydrolysis, epi-absorbance fluorescence | inhibition, % at 5.6 µM | hit rate 0.45% among 290,000 | AID 1556;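 active means inhibition above the mean plus 3 SD of all compounds in the same screening run, cut at about 4.5% in these data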
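system = purified recombinant IMP-1 beta-lactamase | amount = 0.2 nM IMP-1, as dispensed | medium = HEPES buffer pH 7.1 with ZnSO4 and Brij 35 | times = 25 °C, 15 min preincubation, 25 min reaction | detection = plate fluorescence quenching by hydrolysis product, ex 480/em 530 nm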
MEKK2wt PB1 HTS = raises or lowers MEK5 binding to wildtype human MEKK2 PB1 domain; bead flow cytometry, Alexa488-MEK5 binding to MEKK2 WT; actives lie on both sides; binding response (% of control), % at 10 µM; hit rate 1.1% among 290,000; AID 1531; in the data active means binding response below about 67% or above about 130%
VIM-2 inhibitor = blocks Pseudomonas aeruginosa VIM-2 metallo-beta-lactamase; purified VIM-2, nitrocefin hydrolysis, epi-absorbance fluorescence; inhibition, % at 5.6 µM; hit rate 0.89% among 290,000; AID 1527;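 active means inhibition above the mean of all tested compounds plus 3 SD, cutoff set per screening run, cut at about 7.5% in these data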;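 further: red hydrolysis product quenches plate fluorescence so inhibitors raise well fluorescence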
MEKK3 PB1 HTS = modulators (inhibitors or enhancers) of MEK5 binding to human MEKK3 PB1 domain. bead-based flow cytometry, Alexa488-MEK5 binding to MEKK3; actives lie on both sides; 0 = blocked by unlabeled MEK5, 100 = vehicle. binding response (% of control), % at 10 µM. hit rate 1.4% among 290,000;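 active means binding response more than 3 SD above or below the average of its plate-row segment, actives on both sides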;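 further: Alexa488 bead fluorescence after subtracting the streptavidin-only scavenger bead signal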
MEKK2 mut-MEK5 = signal of MEK5 binding to mutant human MEKK2 PB1 domain. bead flow cytometry, Alexa488-MEK5 binding to MEKK2 mutant. percent response, % at 10 µM. hit rate 0.35% among 290,000. AID 1530; in the data active means percent response above about 24%, passing the limit was not always enough
Hits are given with their value; i = inactive; nt = no result given; [ ] = dose if it differs, or a comment. A selection: hits, their analogues and other compounds. The true share with any hit is near 3.4%.

SMILES	IMP-1 inhibitor	MEKK2wt PB1 HTS	VIM-2 inhibitor	MEKK3 PB1 HTS	MEKK2 mut-MEK5
CN1CCS/C1=C/C=C1/SC(=S)N(Cc2ccccc2)C1=O	i	i	i	i	i
Cc1ccc(C(=O)Oc2cccc(-n3cnnn3)c2)cc1	i	i	i	i	i
c1ccc(-n2nnc(-c3cccnc3)n2)cc1	i	i	i	i	i
CCCCC(=O)NC(=S)Nc1ccccc1C(=O)Nc1ccccc1	12.6	i	i	i	i
Cc1nc(SCC(=O)OCc2ccccc2)c(C#N)c(-c2ccccc2)c1C(=O)Nc1ccccc1	i	i	i	i	i
O=C(CCCn1c(SCC(=O)c2ccc(O)c(O)c2)nc2ccccc2c1=O)NCC1CCCO1 (stereo not drawn)	i	i	i	i	i
Cc1ccc(O)c(O)c1	nt	i	nt	i	i
CCOC(=O)c1cc(C(C)(C)C)n(CCCN2CCOCC2)c1C	i	i	i	i	i
COc1ccc(-n2ccnc(SCC(=O)NC3CCCC3)c2=O)cc1	4.6	i	i	i	i
COCC(C)NC(=O)C(C)N1c2cccc3cccc(c23)S1(=O)=O (stereo not drawn)	i	i	i	i	i
COc1cc(C(=O)Nc2ccc3c(c2)CCN3C(C)=O)cc(OC)c1OC	i	173	i	i	i
CCOC(=O)c1sc(-c2ccc(C(F)(F)F)cc2)nc1O	4.9	i	i	i	i
Cc1ccc(CSc2ncnc3c2cnn3Cc2ccccc2)cc1	6.7	i	i	i	i
CC(=O)NC(=S)Nc1ccccc1C(=O)Nc1ccccc1	28.4	i	i	i	i
CC(=O)Oc1c(S(=O)(=O)c2ccc(C)cc2)c(C)nn1C(C)(C)C	i	i	i	i	i
COC(=O)C1=C(C)NC(=O)CC1c1cccc(Cl)c1Cl (stereo not drawn)	i	i	i	i	i
Cc1cc(Cl)c2oc(C(=O)N(C)CC3CCOCC3)c(C)c2c1	i	43[inhibitor]	i	31[inhibitor]	i
C[C@@H](C(=O)Nc1nc(-c2ccccn2)cs1)N1C(=O)C2CCCCC2C1=O (stereo partly drawn)	11.4	i	i	i	i
Cc1ccccc1-n1c(SCc2c(C)noc2C)nnc1-c1ccncc1	i	i	i	i	i
COc1ccccc1Nc1c2c(nc3ccccc13)CCC2	i	i	9.4	i	i
Oc1ccc(/C=C/c2ccc3ccccc3n2)cc1	i	i	i	i	i
Cc1cccn2c(=O)c3cc(C(=O)NCc4ccco4)c(=N)n(CCc4ccccc4)c3nc12	i	i	i	i	i
COc1ccc(C(CNC(=O)C(C)c2ccc3cc(OC)ccc3c2)N(C)C)cc1 (stereo not drawn)	i	i	i	i	i
Clc1nc(N2CCOCC2)ncc1Br	i	-4.0	i	i	i
N=c1c2c(ncn1CCCO)Oc1cc(O)ccc1C2c1ccccc1 (stereo not drawn)	i	-4.0	i	i	i

Screening results (PubChem BioAssay)
